Experimental data gathered from unrelated publications.
Medium: plasma
Route: oral

SMILES	test system	conditions	Vd/F [L]
C[C@@]1(c2cc(NC(=O)c3ccc(C#N)cn3)ccc2F)C=CSC(N)=N1	human	30 mg, single dose	276
COc1ccc([C@@H]2CN(C(=O)[C@@H](O)CO)C[C@@]2(C)[C@@H](C)O)cc1OC1CN(c2ccc(C)cn2)C1	human	0.5 mg, single dose, healthy volunteers	40.7
N#CN1C[C@H](n2nc(-c3ccc(Oc4ccc(Cl)cn4)cc3)c(C(N)=O)c2N)CCC12CC2	human	600 mg, fed	1230
CCOc1ccc(Cc2cc([C@@H]3O[C@H](CO)[C@@H](O)[C@H](O)[C@H]3O)ccc2Cl)cc1	human	10 mg, multiple doses, steady state	320
NC[C@@](O)(c1ccc(Cl)cc1)c1ccc(-c2cn[nH]c2)cc1	human	5 mg, patients	1400
CO[C@H]1CC[C@H](N2C(=O)CNc3ncc(-c4ccc(C(C)(C)O)nc4)nc32)CC1	human	60 mg, patients	236
c1cnc2ccc(Nc3nc(NC4CC4)c4nc[nH]c4n3)cc2c1	human	100 mg/m², patients	163
Cc1cc(Nc2cc(N3CCN(C)CC3)nc(/C=C/c3ccccc3)n2)n[nH]1	human	120 mg/m², multiple doses, patients	847
COc1cc(C(=O)NC2CCN(C)CC2)c(F)cc1Nc1ncc(C(F)(F)F)c(Oc2cccc3c2C(=O)N(C)C3)n1	human	100 mg, single dose, patients	236
CC(C)(Sc1ccncc1-c1ccc(C#N)c2ccccc12)C(=O)O	male human	20 mg, single dose, fed, healthy volunteers	531
C[C@@H](c1ccc2nccn2c1)n1nnc2ncc(-c3cnn(C)c3)nc21	human	200 mg	310
COC(=O)N[C@@H](C)CNc1nccc(-c2cn(C(C)C)nc2-c2cc(Cl)cc(NS(C)(=O)=O)c2F)n1	human	50 mg, single dose	260
